Screening data: PubChem BioAssay, Broad Institute
In the library only some 3% were active in any assay of this set; here they are far more common.
esBAF inh: inhibitors of esBAF chromatin remodeling in mouse ES cells | reporter increase, % at 12.5 µM | 350,000 tested, 2% active | AID 602393 | Bmi1-luciferase knock-in reporter, 24 h; 100% = twice the neutral-well signal; in the data active means activation above about 40%; inconclusive means no clear call, values can overlap the other calls;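 further: 0% = median of the plate's neutral control wells and 100% = double that signal; a rise in the Bmi1 reporter signal indicates esBAF inhibition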
NSD2 HMT inh: blocks human histone methyltransferase NSD2 | inhibition, % at 12.5 µM | NSD2 peptide methylation, AlphaScreen, 120 min | 310,000 tested, 0.54% active | O96028 | AID 743445; in the data active means inhibition above about 50%
Xi reactivation: reactivates the inactive X chromosome in mouse fibroblasts; XiGFP mouse fibroblasts, % GFP-positive cells imaging, 3 d; cells co-treated with 5-aza-dC sensitizer; scaled so ellipticine positive control = 100%; AID 743238; 360,000 tested, 0.055% active; activation, % at 7.58 µM;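 active means mean normalized replicate activation at least 10% and every replicate at or above 10%; inconclusive means only one of the two criteria met; inactive means mean below 10% and not all replicates reach 10%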;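 further: 0% = median of on-plate neutral control wells and 100% = ellipticine 6 µM median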
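Schedule: 3 d treatment, 15 min room-temperature fixation; system: 68-5-11 XiGFP fibroblast line; buffer or medium: DMEM plus 5-aza-dC sensitizer; control set: ellipticine 6 µM positive control; compound: one concentration, pinned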
CASP6 VEID inh: blocks human caspase-6 cleavage activity. P55212. purified caspase-6, Z-VEID-R110 cleavage fluorescence. inhibition, % at 12.5 µM. 350,000 tested, 0.53% active. AID 686996;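 active means mean inhibition across replicates at least about 35%, with every replicate also reaching that limit, limit read from the data; inconclusive means only one of the two criteria met; inactive means neither criterion met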;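 further: 0% = median of neutral control wells and 100% = no fluorescence left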
Wnt act: Wnt/beta-catenin pathway activation. Wnt/beta-catenin reporter cell assay, activator, plate reader. activation, % at 9.35 µM. 300,000 tested, 1.2% active. AID 743398; in the data active means activation above about 30%, passing the limit was not always enough; inconclusive means no clear call, values can overlap the other calls;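 further: 0% = neutral control wells and 100% = positive control wells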
MITF act: MITF TRPM1 promoter activation in melanoma cells; SK-MEL-5 TRPM1-promoter luciferase, 24 h; % of positive control, neutral wells = 0; activation, % at 12.5 µM; 300,000 tested, 0.75% active;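 active means mean activation of at least 80% with every replicate also reaching 80%; inconclusive means mean reaches 80% but some replicate falls short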;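 further: 0% = neutral control wells and 100% = parthenolide positive control wells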
Ring1 derepress: confirmation of esBAF inhibitors: Ring1 de-repression in mouse ESCs; shares compounds with esBAF inh; mouse ESC E14, Ring1 mRNA RT-qPCR fold change; fold change at 33 µM; 550 tested, under 10 active; AID 743176;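 active means Ring1 gene expression raised more than 2-fold over untreated cells in both replicates at either tested dose; inconclusive means only one replicate above 2-fold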;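 further: Ring1 transcript normalised to actin housekeeping signal by TaqMan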
esBAF Fgf4 qPCR: represses Fgf4 in mouse ESCs, confirming esBAF inhibition. shares compounds with esBAF inh. mouse ESC E14, Fgf4 mRNA qPCR fold change; active compounds read low. Fgf4 expression fold change at 33 µM. 550 tested, 4% active. AID 743177;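 active means Fgf4 expression under 0.8 fold of control in both repeat measurements at one or both tested doses; inconclusive means under 0.8 fold in just a single repeat measurement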;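 further: Fgf4 transcript normalised to actin in duplex TaqMan qPCR; cells exposed to compound for 24 h before lysis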
Bmi1 derepress: confirmation of esBAF inhibitors: Bmi1 de-repression in mouse ESCs; shares compounds with esBAF inh; mouse ESE14 ES cells, Bmi1 mRNA qPCR fold; active compounds read high; fold change at 33 µM; 550 tested, under 10 active;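 active means Bmi1 expression fold change above 6 at either tested concentration, seen in replicate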;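 further: higher fold means more Bmi1 de-repression and stronger esBAF inhibition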
A549 tox SP: A549 cell cytotoxicity | shares compounds with esBAF inh | cell viability change % (negative = cytotoxic), % at 25 µM, hits read low | plate reader | AID 743188 | 550 tested, under 10 active; call rule not given here
HepG2 tox SP: cytotoxicity in HepG2 cells | AID 743189 | shares compounds with esBAF inh | activity change, negative = inhibition, % at 25 µM | 550 tested, 4% active | plate reader; active compounds read low; in the data active means activity change below about -50%
HEK293 tox SP: HEK293 cell cytotoxicity at single point. shares compounds with esBAF inh. plate reader. activity change, negative = inhibition, % at 25 µM, hits read low. 550 tested, 3% active; in the data active means activity change below about -38%, passing the limit was not always enough
* = called active by the depositor.

`O=C(Cn1cncn1)c1ccc(Cl)cc1` gave esBAF inh -2.5, NSD2 HMT inh -0.9, Xi reactivation 0.4, CASP6 VEID inh -1.7, Wnt act -0.4 and MITF act -5.0.
C[C@H]1CN([C@@H](C)CO)C(=O)Cc2cc(NC(=O)CCN3CCOCC3)ccc2O[C@H]1CN(C)S(=O)(=O)c1cn(C)cn1 was read as esBAF inh 7.4, Xi reactivation -0.1 and CASP6 VEID inh 2.8.
`Nc1n[nH]c(N)c1N=Nc1ccc(Cl)cc1` gave esBAF inh 52.8*, NSD2 HMT inh 4.2, Xi reactivation 0.1, CASP6 VEID inh -3.6, Wnt act -2.9, MITF act 53.4, Ring1 derepress 1.4, esBAF Fgf4 qPCR 1.07, Bmi1 derepress 1.87, A549 tox SP 0.2, HepG2 tox SP 3.3 and HEK293 tox SP 4.8.
For Clc1ccc(-c2cnnc(-c3ccccn3)n2)cc1 the results were esBAF inh 82.5*, Xi reactivation 0.0, CASP6 VEID inh -2.5, Wnt act 25.3, MITF act inconclusive, Ring1 derepress 1.25, esBAF Fgf4 qPCR 1.33, Bmi1 derepress 2.02, A549 tox SP -22.8, HepG2 tox SP -30.9 and HEK293 tox SP -21.2.
For COc1ccc(C(C(=O)NC(C)(C)C)N(C(=O)CCC(=O)Nc2cc(C)on2)c2cc(C)cc(C)c2)cc1 (configuration not stated) the results were esBAF inh 6.4, NSD2 HMT inh 14.1, Xi reactivation 0.5, CASP6 VEID inh 1.8, Wnt act -1.4 and MITF act -9.6.
`COC(=O)C(Cc1ccc(OC(=O)c2ccc(Cl)cc2)cc1)N1Cc2ccccc2C1=O` (configuration not stated) gave esBAF inh 72.3*, NSD2 HMT inh -0.5, Wnt act -1.2, MITF act 27.7, Ring1 derepress 1.25, esBAF Fgf4 qPCR 0.835, Bmi1 derepress 1.2, A549 tox SP 2.8, HepG2 tox SP -30.5 and HEK293 tox SP -4.6.
Cc1ccc(Cl)cc1-c1cc(C(=O)Nc2ccc(F)cc2)[nH]n1 was read as esBAF inh 63.3*, NSD2 HMT inh -1.5, Xi reactivation -0.1, CASP6 VEID inh -1.0, Wnt act -0.5, Ring1 derepress 1.1, esBAF Fgf4 qPCR 0.969, Bmi1 derepress 1.69, A549 tox SP 2.4, HepG2 tox SP -16.9 and HEK293 tox SP -8.7.
`CN(C)CC#Cc1cccc(-c2nc(C(=O)O)cc3c2[C@H](CCO)N(S(=O)C(C)(C)C)C3)c1` (some centres not stated) gave esBAF inh 3.5 and CASP6 VEID inh -2.1.
`COc1cccc(OCc2cc(C(=O)N3CCN(C(C)=O)CC3)no2)c1` gave esBAF inh 70.7*, NSD2 HMT inh -1.0, Xi reactivation 0.1, CASP6 VEID inh -7.3, Wnt act 0.4, MITF act 64.1, Ring1 derepress 1.11, esBAF Fgf4 qPCR 0.827, Bmi1 derepress 1.31, A549 tox SP -5.0, HepG2 tox SP -16.9 and HEK293 tox SP 2.7.
Screening Oc1ccccc1C=NN1CCCCCC1 returned esBAF inh 77.2*, NSD2 HMT inh 0.9, Xi reactivation 0.6, CASP6 VEID inh -3.5, Wnt act -0.6, MITF act 69.1, Ring1 derepress 1.19, esBAF Fgf4 qPCR 0.809, Bmi1 derepress 1.41, A549 tox SP -4.5, HepG2 tox SP 19.7 and HEK293 tox SP 1.8.
For Nc1nc(-c2ccc3ccccc3c2)cs1 the results were NSD2 HMT inh 7.6, Xi reactivation 0.1, CASP6 VEID inh 4.4, Wnt act 17.4 and MITF act inconclusive.
Screening COc1ccc(/C=C/C(=O)Oc2cccc(/C=N/NC(=O)Cc3ccc(Br)cc3)c2)cc1 returned esBAF inh 62.5*, NSD2 HMT inh -4.7, Xi reactivation 0.3, CASP6 VEID inh -1.2, Wnt act -22.7, MITF act 37.5, Ring1 derepress 1.23, esBAF Fgf4 qPCR inconclusive, Bmi1 derepress 1.58, A549 tox SP -2.9, HepG2 tox SP 1.5 and HEK293 tox SP 4.7.
Screening CN(C)c1ccc(N=Nc2ccccc2C(=O)OCC(=O)Nc2ccccc2C(F)(F)F)cc1 returned esBAF inh 53.5*, NSD2 HMT inh 31.1, Xi reactivation 0.5, CASP6 VEID inh 0.2, Wnt act 3.7, MITF act 5.5, Ring1 derepress 1.19, esBAF Fgf4 qPCR 1.01, Bmi1 derepress 1.75, A549 tox SP -14.5, HepG2 tox SP 0.9 and HEK293 tox SP -16.9.
For O=C(C[C@H]1CC[C@H]2[C@@H](COC[C@H](O)CN2Cc2nccs2)O1)NCc1ccc(F)cc1 the results were esBAF inh 6.0, Xi reactivation 0.3 and CASP6 VEID inh -0.8.
Screening C=CCNc1oc(-c2cccc3ccccc23)nc1C#N returned esBAF inh 24.0, NSD2 HMT inh -0.5 and MITF act 27.7.
Screening O=C(NC1CCCCC1)c1ccc([N+](=O)[O-])o1 returned esBAF inh 18.1, NSD2 HMT inh 1.9 and MITF act -43.2.
Screening Cc1cc(C(=O)Nc2sc(C)c(-c3ccc(F)cc3)c2C(N)=O)no1 returned esBAF inh 77.5*, NSD2 HMT inh 0.1, MITF act 79.1, Ring1 derepress 1.01, esBAF Fgf4 qPCR 0.972, Bmi1 derepress 1.38, A549 tox SP 7.3, HepG2 tox SP -16.5 and HEK293 tox SP -3.2.
For COc1cc(Cl)c(C)cc1NC(=O)c1cccc(OC)c1OC the results were esBAF inh 57.4*, NSD2 HMT inh -1.6, Xi reactivation 0.4, CASP6 VEID inh 1.1, Wnt act 12.5, MITF act 58.7, Ring1 derepress 1.3, esBAF Fgf4 qPCR 0.856, Bmi1 derepress 1.6, A549 tox SP 3.4, HepG2 tox SP 11.8 and HEK293 tox SP -11.8.
